Experimental data taken from ChEMBL document CHEMBL1137627, “Hit generation and exploration: imidazo[4,5-b]pyridine derivatives as inhibitors of Aurora kinases” (Bioorg Med Chem Lett, 2007).
pIC50: −log10 of the molar value. Active and inactive are the calls of the source. The rule behind the calls is not given here.

Columns and labels:
Aurora kinase A = molecular target: T1, Aurora kinase A (Homo sapiens, UniProt O14965); experiment: Inhibition of aurora A kinase
T1 sequence (O14965 whole entry): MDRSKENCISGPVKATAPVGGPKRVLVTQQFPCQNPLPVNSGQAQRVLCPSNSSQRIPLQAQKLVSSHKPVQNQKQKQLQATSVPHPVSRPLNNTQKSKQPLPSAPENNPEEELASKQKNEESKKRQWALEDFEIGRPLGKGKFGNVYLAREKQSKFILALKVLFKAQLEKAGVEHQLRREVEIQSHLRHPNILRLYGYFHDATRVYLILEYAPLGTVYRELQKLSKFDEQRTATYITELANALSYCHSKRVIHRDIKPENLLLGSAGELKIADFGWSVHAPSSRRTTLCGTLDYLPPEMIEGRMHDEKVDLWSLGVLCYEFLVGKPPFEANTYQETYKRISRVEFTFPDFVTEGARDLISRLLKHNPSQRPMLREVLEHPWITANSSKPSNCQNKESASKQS
How it was run: (§1)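 Aurora-A kinase activity measured by Flashplate or Filterplate assay at 20 µM ATP. Samples run in triplicate and mean reported; some IC50 values are the mean of independent determinations.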

[1] = molecular target: T2, Aurora kinase A (Homo sapiens) (UniProt O14965); experiment: Inhibition of aurora A kinase at 10 uM; how it was run: as §1
T2 sequence (whole entry): T1 sequence (O14965 whole entry)

[2] = molecular target: T2, Aurora kinase A (Homo sapiens); experiment: Inhibition of aurora A kinase at 100 uM; how it was run: as §1
Aurora kinase B = Aurora kinase B (Homo sapiens, UniProt Q96GD4); experiment: Inhibition of recombinant aurora B kinase
Sequence of Aurora kinase B (Q96GD4 whole entry): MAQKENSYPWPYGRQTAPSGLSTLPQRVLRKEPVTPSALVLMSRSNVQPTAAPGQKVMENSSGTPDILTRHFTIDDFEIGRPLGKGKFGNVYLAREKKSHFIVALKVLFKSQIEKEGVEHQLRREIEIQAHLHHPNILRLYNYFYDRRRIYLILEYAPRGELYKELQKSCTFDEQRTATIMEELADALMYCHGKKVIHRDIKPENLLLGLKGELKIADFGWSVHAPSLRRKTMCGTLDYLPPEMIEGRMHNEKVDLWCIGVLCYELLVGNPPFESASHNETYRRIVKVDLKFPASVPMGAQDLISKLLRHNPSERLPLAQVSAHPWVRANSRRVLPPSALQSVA
How it was run: (§2)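 Purified recombinant Aurora kinase; IC50 determined by either a Flashplate or a Filterplate assay, with ATP in the assay at 20.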

Cytochrome P450 1A2 = molecular target: T3, Cytochrome P450 1A2 (Homo sapiens, UniProt P05177); experiment: Inhibition of human CYP1A2 after 10 mins; assay type: ADME
T3 sequence (P05177 whole entry): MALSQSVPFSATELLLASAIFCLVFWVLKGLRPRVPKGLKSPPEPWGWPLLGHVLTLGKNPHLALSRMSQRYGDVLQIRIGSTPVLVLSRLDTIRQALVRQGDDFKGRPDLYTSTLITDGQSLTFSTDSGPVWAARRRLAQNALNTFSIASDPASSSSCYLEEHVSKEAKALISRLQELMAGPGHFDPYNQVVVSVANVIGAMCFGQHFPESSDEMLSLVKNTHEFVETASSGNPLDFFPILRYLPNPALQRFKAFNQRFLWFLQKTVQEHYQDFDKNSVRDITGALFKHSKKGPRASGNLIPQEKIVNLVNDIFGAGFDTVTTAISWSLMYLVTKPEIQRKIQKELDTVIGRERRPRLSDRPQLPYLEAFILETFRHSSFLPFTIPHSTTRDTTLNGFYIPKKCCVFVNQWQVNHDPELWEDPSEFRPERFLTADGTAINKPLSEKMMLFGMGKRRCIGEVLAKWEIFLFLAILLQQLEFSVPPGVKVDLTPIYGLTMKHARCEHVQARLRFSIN
How it was run: (§3)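 Inhibition of CYP isozymes assayed in pooled human liver microsomes from 50 individuals. Microsomal protein 0.5 mg/ml, 10 min incubation. Mephenytoin served as the CYP2C19 substrate. Metabolites were detected by LC–MS–MS with positive electrospray ionisation.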

Cytochrome P450 2A6 = molecular target: T4, Cytochrome P450 2A6 (Homo sapiens, UniProt P11509); experiment: Inhibition of human CYP2A6 after 10 mins; assay type: ADME; how it was run: as §3
T4 sequence (P11509 whole entry): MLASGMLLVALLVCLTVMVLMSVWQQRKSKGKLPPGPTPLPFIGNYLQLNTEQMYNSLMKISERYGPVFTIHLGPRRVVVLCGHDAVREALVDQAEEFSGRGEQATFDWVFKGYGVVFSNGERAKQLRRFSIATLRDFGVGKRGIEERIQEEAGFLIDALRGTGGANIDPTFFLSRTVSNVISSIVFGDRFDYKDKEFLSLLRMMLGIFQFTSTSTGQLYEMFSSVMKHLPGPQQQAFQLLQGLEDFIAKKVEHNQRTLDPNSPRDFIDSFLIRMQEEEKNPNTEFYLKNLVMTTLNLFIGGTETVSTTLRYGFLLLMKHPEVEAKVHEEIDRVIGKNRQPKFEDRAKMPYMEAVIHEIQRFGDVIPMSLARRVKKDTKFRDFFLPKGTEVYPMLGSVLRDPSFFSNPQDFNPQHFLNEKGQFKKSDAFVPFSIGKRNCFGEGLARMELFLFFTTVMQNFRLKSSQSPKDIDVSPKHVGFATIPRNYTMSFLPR

[3] = Metabolic stability in mouse liver microsomes after 30 mins; assay type: ADME, Microsome; conditions: read-out: Stability
How it was run: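 Compound incubated 30 min with mouse liver microsomes. Percent of parent compound remaining was reported.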

Cytochrome P450 2C9 = Cytochrome P450 2C9 (Homo sapiens, UniProt P11712); experiment: Inhibition of human CYP2C9 after 10 mins; assay type: ADME; how it was run: as §3
Sequence of Cytochrome P450 2C9 (P11712 whole entry): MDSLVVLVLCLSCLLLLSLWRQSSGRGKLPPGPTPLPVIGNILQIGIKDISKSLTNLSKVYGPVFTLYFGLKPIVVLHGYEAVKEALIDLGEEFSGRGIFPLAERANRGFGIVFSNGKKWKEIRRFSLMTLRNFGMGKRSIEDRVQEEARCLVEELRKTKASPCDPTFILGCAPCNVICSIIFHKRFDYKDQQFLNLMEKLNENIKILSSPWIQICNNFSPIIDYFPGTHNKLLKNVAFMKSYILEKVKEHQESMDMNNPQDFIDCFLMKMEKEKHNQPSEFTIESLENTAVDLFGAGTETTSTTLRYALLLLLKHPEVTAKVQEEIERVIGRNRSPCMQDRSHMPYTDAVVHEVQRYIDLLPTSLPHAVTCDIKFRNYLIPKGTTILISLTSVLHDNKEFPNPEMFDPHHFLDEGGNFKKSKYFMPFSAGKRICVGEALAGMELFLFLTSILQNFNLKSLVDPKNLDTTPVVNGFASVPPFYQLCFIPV

Aurora kinase C = molecular target: T5, Aurora kinase C (Homo sapiens, UniProt Q9UQB9); experiment: Inhibition of recombinant aurora C kinase; how it was run: as §2
T5 sequence (Q9UQB9 whole entry): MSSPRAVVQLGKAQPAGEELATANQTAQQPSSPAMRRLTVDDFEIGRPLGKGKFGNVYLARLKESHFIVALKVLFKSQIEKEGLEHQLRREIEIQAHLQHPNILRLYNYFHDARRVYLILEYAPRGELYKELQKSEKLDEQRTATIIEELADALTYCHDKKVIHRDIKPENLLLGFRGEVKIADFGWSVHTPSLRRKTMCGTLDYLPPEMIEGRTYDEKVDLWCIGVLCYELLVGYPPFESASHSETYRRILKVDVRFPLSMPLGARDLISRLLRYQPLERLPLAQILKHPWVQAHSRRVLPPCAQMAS

Cytochrome P450 2C19 = Cytochrome P450 2C19 (Homo sapiens, UniProt P33261); experiment: Inhibition of human CYP2C19 after 10 mins; assay type: ADME; how it was run: as §3
Sequence of Cytochrome P450 2C19 (P33261 whole entry): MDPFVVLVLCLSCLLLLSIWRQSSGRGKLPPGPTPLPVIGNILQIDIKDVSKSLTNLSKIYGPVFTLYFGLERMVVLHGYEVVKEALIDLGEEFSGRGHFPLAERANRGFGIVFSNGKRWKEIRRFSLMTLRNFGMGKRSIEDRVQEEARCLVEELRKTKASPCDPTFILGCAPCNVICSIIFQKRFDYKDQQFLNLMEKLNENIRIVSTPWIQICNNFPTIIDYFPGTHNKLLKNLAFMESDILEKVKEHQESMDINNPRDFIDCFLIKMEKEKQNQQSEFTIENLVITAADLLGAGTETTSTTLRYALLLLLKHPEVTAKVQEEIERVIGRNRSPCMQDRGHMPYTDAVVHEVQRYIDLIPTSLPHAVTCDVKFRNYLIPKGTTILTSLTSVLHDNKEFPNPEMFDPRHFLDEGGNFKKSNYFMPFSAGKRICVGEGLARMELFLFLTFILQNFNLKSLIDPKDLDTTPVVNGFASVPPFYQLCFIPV

HCT-116 = experiment: Antiproliferative activity against HCT116 cells; assay type: functional; conditions: Homo sapiens
Cytochrome P450 2D6 = Cytochrome P450 2D6 (Homo sapiens, UniProt P10635); experiment: Inhibition of human CYP2D6 after 10 mins; assay type: ADME; how it was run: as §3
Sequence of Cytochrome P450 2D6 (P10635 whole entry): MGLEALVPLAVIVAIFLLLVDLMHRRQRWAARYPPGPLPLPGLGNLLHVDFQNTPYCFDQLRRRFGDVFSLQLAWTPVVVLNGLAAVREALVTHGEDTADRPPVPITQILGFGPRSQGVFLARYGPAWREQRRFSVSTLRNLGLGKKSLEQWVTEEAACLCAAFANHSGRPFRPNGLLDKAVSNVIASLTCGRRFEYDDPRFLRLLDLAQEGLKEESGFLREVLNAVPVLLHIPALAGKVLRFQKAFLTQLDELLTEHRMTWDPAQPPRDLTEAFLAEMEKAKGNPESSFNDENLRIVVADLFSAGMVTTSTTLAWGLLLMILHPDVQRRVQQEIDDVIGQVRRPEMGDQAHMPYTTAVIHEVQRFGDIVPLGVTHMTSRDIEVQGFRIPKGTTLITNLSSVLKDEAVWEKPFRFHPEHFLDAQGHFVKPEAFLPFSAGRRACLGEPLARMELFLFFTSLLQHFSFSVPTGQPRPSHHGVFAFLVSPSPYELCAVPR

HeLa = experiment: Antiproliferative activity against HeLa cells; assay type: functional; conditions: Homo sapiens

| pIC50 (Aurora kinase A) | SMILES | also measured |
| --- | --- | --- |
| 6.13 | CN(C)c1ccc(-c2nc3cc(C(F)(F)F)cnc3[nH]2)cc1 |  |
| 4.78 | COc1cc2ncnc(N3CCN(CC(=O)N(C)c4ccccc4)CC3)c2cc1OC |  |
| 4.46 | COc1cc2ncnc(N3CCN(CCOc4ccccc4)CC3)c2cc1OC |  |
| 5.62 | CN(C)c1ccc(-c2nc3c(Cl)ccnc3[nH]2)cc1 |  |
|  | CN(C)c1ccccc1-c1nc2cccnc2[nH]1 | inhibition [1]: 20% |
| 5.02 | COc1cc2ncnc(N3CCN(Cc4cccc5ccccc45)CC3)c2cc1OC |  |
| 5.36 | c1cnc2nc(-c3ccc(C4CCCCN4)cc3)[nH]c2c1 (stereo not given) |  |
| 5.34 | c1cnc2nc(-c3ccc(N4CCCC4)cc3)[nH]c2c1 |  |
| 4.12 | COc1cc2ncnc(N3CCN(CCc4ccccc4)CC3)c2cc1OC |  |
|  | COc1cc2ncnc(N3CCN(CC(=O)OC(C)(C)C)CC3)c2cc1OC | Activity [2]: inactive |
|  | CCn1c(-c2ccc(N(C)C)cc2)nc2cccnc21 | inhibition [2]: 26% |
| 4.90 | CN(C)c1ccc(-c2nc3cc[nH]cc-3n2)cc1 | inhibition [1]: 35% |
| 6.60 | CN(C)c1ccc(-c2nc3ncc(Cl)c(Cl)c3[nH]2)cc1 |  |
| 4.60 | COc1cc2ncnc(N3CCN(C(C)c4ccccc4)CC3)c2cc1OC (stereo not given) |  |
|  | CN(C)c1ccc(-c2nc3c(N4CCN(CC(=O)Nc5nccs5)CC4)c(Cl)cnc3[nH]2)cc1 | pIC50 (Aurora kinase B): 6.70; pIC50 (Cytochrome P450 1A2): < 5.00; pIC50 (Cytochrome P450 2A6): < 5.00; remaining at 0.5 h [3]: 75%; pIC50 (Cytochrome P450 2C9): 5.00; pIC50 (Aurora kinase C): 6.64; pIC50 (Cytochrome P450 2C19): < 5.00; GI50 (HCT-116): 0.35 µM; pIC50 (Cytochrome P450 2D6): < 5.00; GI50 (HeLa): 0.2 µM |
|  | CN(C)c1ccc(-c2nc3cc(-c4ccc5c(c4)OCO5)cnc3[nH]2)cc1 | inhibition [2]: 33% |
| 5.05 | CC(=O)c1cccc(-c2cnc3[nH]c(-c4ccc(N(C)C)cc4)nc3c2)c1 |  |
| 4.80 | COc1cccc(-c2nc3ncccc3[nH]2)c1 |  |
| 6.24 | CN(C)c1ccc(-c2nc3cc(Cl)cnc3[nH]2)cc1 |  |
|  | CN(C)c1ccc(-c2nc3ccccc3[nH]2)cc1 | inhibition [2]: 8% |

| pIC50 (Aurora kinase A) | SMILES | also measured |
| --- | --- | --- |
|  | COc1cc2ncnc(N3CCN(c4cnccn4)CC3)c2cc1OC | Activity [2]: inactive |
| 5.23 | COc1cc2ncnc(N3CCN(CC(=O)Nc4nccs4)CC3)c2cc1OC |  |
|  | COc1cc2ncnc(N3CCN(c4ncccn4)CC3)c2cc1OC | Activity [2]: inactive |
| 6.31 | CN(C)c1ccc(-c2nc3ncc(Br)cc3[nH]2)cc1 |  |
|  | N#Cc1ccc(-c2nc3cccnc3[nH]2)cc1 | inhibition [1]: 38% |
|  | CN(C)c1ccc(-c2nc3cc(-c4cccnc4)cnc3[nH]2)cc1 | inhibition [1]: 28% |
| 4.01 | COc1cc2ncnc(N3CCN(CC(=O)N4CCCC4)CC3)c2cc1OC |  |
| 5.37 | CN(C)c1ccc(-c2nc3cccnc3[nH]2)cc1 |  |
|  | COc1cc2ncnc(N3CCN(CCn4ccnc4)CC3)c2cc1OC | Activity [2]: inactive |
| 5.16 | Cc1cnc2[nH]c(-c3ccc(N(C)C)cc3)nc2c1 |  |
| 5.18 | COc1ccc(-c2nc3ncccc3[nH]2)cc1 |  |
| 5.00 | CN(C)c1cccc(-c2nc3cccnc3[nH]2)c1 |  |
| 4.54 | COc1ccccc1-c1nc2ccc[nH]c-2n1 |  |
| 4.74 | CN(C)c1ccc(-c2nc3ncc(-c4cccc(O)c4)cc3[nH]2)cc1 |  |
|  | CN(C)c1ccc(-c2nc3cc(-c4cccc(O)c4)cnc3[nH]2)cc1 | inhibition [1]: 31% |
| 5.15 | Cc1ccnc2nc(-c3ccc(N(C)C)cc3)[nH]c12 |  |
|  | CN(C)c1ccc(-c2nc3cc(-c4cccs4)cnc3[nH]2)cc1 | inhibition [1]: 34% |
| 4.70 | COc1ccc(-c2cnc3nc(-c4ccc(N(C)C)cc4)[nH]c3c2)cc1 |  |
| 6.06 | CN(C)c1ccc(-c2nc3c(N4CCN(CC(=O)Nc5nccs5)CC4)ccnc3[nH]2)cc1 |  |
| 4.40 | COc1cc2ncnc(N3CCN(Cc4ccc(F)cc4)CC3)c2cc1OC |  |
